Source: PubChem BioAssay
miR-122 sensor: miR-122 inhibition in Huh7 cells; Huh7 miR-122 Renilla luciferase sensor, 48 h; neutral wells = 0, positive control = 100; activation (reporter increase), % at 12.5 µM; actives 0.3% (n = 340,000); AID 602342;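 active = mean replicate activation score at least 90 and every replicate individually at or above 90; inconclusive = only one of the two criteria met; inactive = neither criterion met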;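 note: higher luciferase means less miR-122 activity so hits act as miR-122 inhibitors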
INS-1E GSIS act: GLuc luminescence reporter in INS-1E cells, primary screen for activators of glucose-dependent secretion of insulin | actives 0.61% (n = 370,000) | activation, % at 16.6 µM | INS-1E GLuc reporter insulin secretion, 2-3 h;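 active = lowest replicate activation of at least 40%, so every replicate reaches that level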;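 note: 0% = median of neutral control wells and 100% = median of IBMX positive control wells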
F508del corr: correctors of CFTR F508del function in bronchial epithelial cells; CFBE cells, YFP halide quenching; stimulated with forskolin plus potentiator P3; % fluorescence drop versus neutral controls; activity (quench increase), % at 7.58 µM; actives 0.36% (n = 350,000); AID 720511;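 active = mean added fluorescence quench of at least 8% versus neutral control, with both replicates also reaching 8%; inconclusive = only one of the mean or replicate conditions met; inactive = mean below 8% and not both replicates reaching 8%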;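 note: cells transiently co-express mutant CFTR-F508del with the halide-sensitive YFP; corrector assay measuring rescue of mutant channel to the surface after 24 h compound exposure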
HIV Env fusion: inhibitors of HIV Env-mediated cell fusion; HeLa-JRFL Env/CEM21 cell fusion, luciferase; inhibition, % at 12.3 µM; actives 1.1% (n = 360,000); AID 651610;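 active = mean replicate inhibition score of at least 50 and every replicate individually at or above 50; inconclusive = only one of the two criteria met; inactive = mean below 50 and not all replicates reaching 50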;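 note: 0% = plate neutral controls and 100% = maraviroc near 300 nM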
rRNA inh HTS: inhibitors of bacterial rRNA selective over humanized ribosomes | actives 1.6% (n = 350,000) | GFP signal change (wild-type ribosome), % (test concentration not listed) | E. coli WT GFP vs humanized-ribosome RFP mutants, fluorescence, 24 h; active compounds read low; DMSO median 0, no signal -100;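 active = significant combined selectivity score with lowered wild-type GFP, culture density cut under 30%, mutant RFP and density less affected; inactive = any of these conditions unmet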
Cneo AK release: causes C. neoformans cell lysis. adenylate kinase release luminescence, 4 h; normalised: neutral wells 0, clomiphene wells 100. lysis activity, % at 15 µM. actives 0.2% (n = 360,000);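 active = mean lysis activity across replicates of at least 80%, whatever share of replicates individually reach that level; inactive = mean lysis activity below 80%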
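Schedule: static 4 h at 37 °C with compound, 1 h detection; system: C. neoformans cells; benchmarks: Clomiphene as positive control; buffer or medium: fresh YPD medium; measure: luminescence rise reflecting yeast cell lysis; measured by: luminescent adenylate kinase detection reagent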
Active calls of the source: *; ? = inconclusive; . = no result shown; ! = a repeat was not active; [ ] = dose if it differs, or a comment. Rows were chosen to be rich in hits. Some 3.1% of all compounds tested hit in one or more screens of this group.

SMILES	miR-122 sensor	INS-1E GSIS act	F508del corr	HIV Env fusion	rRNA inh HTS	Cneo AK release
C[C@@H]1CCCCO[C@H](CN(C)C(=O)CCC(F)(F)F)[C@H](C)CN([C@H](C)CO)C(=O)c2cc(NS(=O)(=O)c3ccc(F)cc3)ccc2O1	-5[16.7 µM]	-27	0	-13[16.7 µM]	2	3
C[C@@H]1CN([C@@H](C)CO)S(=O)(=O)c2ccc(-c3ccc(F)cc3)cc2O[C@@H]1CN(C)C(=O)c1ccccc1F	24[16.7 µM]	-17	-1	-4[16.7 µM]	-9	1
CC(C)(C)c1ccc(C(=O)CC(=O)c2cc(Cl)ccc2O)cc1	7	.	.	83*	.	1
Cc1cc(C(O)c2ncc(-c3ccccc3F)[nH]2)ccc1F (stereo not given)	136*	.	1	-28	-7	1
CCc1ccc(CN(C)CC(=O)Nc2ccccc2[N+](=O)[O-])cc1	2	0	.	26	.	.
COc1ccc(OC)c(Nc2cc(C)nc3ccc(C)cc23)c1	-32	37	12*	11	2	0
CC(C)C[C@H]1CN([C@@H](Cc2ccc(O)cc2)CN2CCC[C@@H]2CN2C(=S)NC[C@@H]2Cc2ccccc2)C(=S)N1CC1CCCCCC1	-2	-8	3	14	17	1
COC(=O)C1=C(C)NC(c2c(O)ccc3ccccc23)C(C(=O)OC)=C1C (stereo not given)	.	53*	.	-107	.	.
Cc1ccc(S(=O)(=O)N(C)C)cc1NC(=O)COc1ccccc1C(=O)Nc1ccccc1	.	3	0	74*	-19	-1
Cc1nc(NCC2CCCO2)c2nnn(Cc3ccccc3Cl)c2n1 (stereo not given)	0	14	-3	.	13	-2
COc1ccc2c3c(cccc13)C(=O)CC2	.	-29	12*	11	82	.
CC(C)NC(=O)N(C)C[C@@H]1OCCCC[C@H](C)Oc2ccc(NC(=O)Cc3ccccc3)cc2C(=O)N([C@H](C)CO)C[C@@H]1C	-8[16.7 µM]	-15	-3	-19[16.7 µM]	0	-1
COc1ccc2[nH]c(=O)c(CN(CCO)C(=O)c3ccccc3F)cc2c1	.	67*	.	.	16	3
COc1ccccc1NC(=O)N[C@H]1C=C[C@@H](CC(=O)N[C@H](C)c2ccccc2)O[C@H]1CO	.	-6	-1	94*[16.7 µM]	-2	4
CC(C)C#Cc1ccc([C@@H]2[C@H](C#N)N(C(=O)CN(C)C)[C@H]2CO)cc1	.	-5	-5	12[16.7 µM]	5	-3
Cc1cc(C(=O)N/N=C/c2ccc(-c3ccc([N+](=O)[O-])cc3Cl)o2)n[nH]1	.	9	-2	3	-32*	-1
C[C@H](CO)N1C[C@H](C)[C@H](CN(C)C(=O)Nc2ccccc2)Oc2c(NC(=O)c3ccncc3)cccc2C1=O	-4[16.7 µM]	18	-2	.	2	1
ONC(=Nc1ccccc1Cl)c1ccccc1Cl	4	-1	0	11	-32*	5
CCOC(=O)c1nc(C)sc1-c1ccnn1S(=O)(=O)c1ccc(C)cc1	2	-1	1	5	-22*	-3
C[C@@H]1CN([C@H](C)CO)C(=O)c2cccc(NS(=O)(=O)c3ccccc3)c2O[C@@H]1CN(C)C(=O)NC1CCCCC1	8[16.7 µM]	7	-3	.	1	-2
C[C@H](CO)N1C[C@H](C)[C@H](CN(C)Cc2ccc3c(c2)OCO3)OCCCC[C@H](C)Oc2ccc(NS(=O)(=O)c3cccs3)cc2C1=O	-2[16.7 µM]	22	1	4[16.7 µM]	1	-4
CCOc1cc(C(=O)N=c2sccn2C)ccc1OC(F)F	-4	36	1	-16	-26*	0
COc1cccc(C(=O)c2cc3cc(Cl)ccc3[nH]2)c1	1	-2	1	-25	2	0
CCCOP(=O)(OCCC)C(Nc1cccc(C(F)(F)F)c1)c1ccc(C)cc1 (stereo not given)	10	-18	.	81*	.	-2
Cc1ccc(NC(=O)c2ccc(NCCCN3CCC(C)CC3)c([N+](=O)[O-])c2)c(C)c1	-2	-6	-6	14	-2	4
SMILES	miR-122 sensor	INS-1E GSIS act	F508del corr	HIV Env fusion	rRNA inh HTS	Cneo AK release
O=C(Nc1cccc(F)c1)N1CC(=O)N2[C@@H](CO)[C@H](c3ccc(C#CC4CC4)cc3)[C@@H]2C1	.	-14	4	.	-23	.
COc1ccc(C2CC(=O)C=C(NCc3ccc4c(c3)OCO4)C2)cc1 (stereo not given)	.	17	1	0	-24*	.
Cc1cc(S(=O)(=O)N(Cc2ccc(C(C)C)cc2)CC2CCCO2)ccc1-n1cnnn1 (stereo not given)	18	-23	.	.	-21*	-1
COc1cccc(CN2C[C@@H]3N[C@H](C2)C3c2ccc(-c3ccccc3OC)cc2)c1 (stereo not given in full)	.	82*!	1	.	-59	.
CO[C@@H]1CN(C)C(=O)c2ccc(NC(C)=O)cc2OC[C@@H](C)N(C(=O)CN2CCOCC2)C[C@H]1C	-5[16.7 µM]	.	3	.	.	-4
OCCN1CCSC1=S	2	45*	0	7	1	0
CO[C@@H]1CN(C)C(=O)c2cc(NC(=O)C3CC3)ccc2OC[C@H](C)N(C(=O)c2ccncc2)C[C@H]1C	-6[16.7 µM]	7	-3	?	0	102*
CNC(=O)C[C@@H]1CC[C@@H]2[C@H](COc3ccc(NC(=O)Nc4cccc(F)c4)cc3C(=O)N2C)O1	21[16.7 µM]	-3	-2	-6[16.7 µM]	-1	.
Cc1csc(SCC(=O)c2c(N)n(CC(C)C)c(=O)n(C)c2=O)n1	13	-17	.	90*	.	-2
C[C@H](CO)N1C[C@H](C)[C@H](CN(C)Cc2ccccc2F)Oc2cc(C3=CCCC3)ccc2S1(=O)=O	-27[16.7 µM]	-1	-1	68*[16.7 µM]	2	101*
Cc1ccccc1C(=O)c1c[nH]c(C(=O)N2CCN(c3ccccc3F)CC2)c1	0	-43	-2	34	4	0
C=CCOc1ccc(CN(C)CC(=O)Nc2ccccc2[N+](=O)[O-])cc1	2	-20	-1	14	-24*	6
C[C@H](CO)N1C[C@H](C)[C@@H](CN(C)C(=O)CCCN(C)C)OCc2cn(nn2)CCCC1=O	-7	-2	1	-13	2	-1
COc1ccc(S(=O)(=O)N(C)C[C@@H]2Oc3c(NS(=O)(=O)c4ccc(Cl)cc4)cccc3C(=O)N([C@H](C)CO)C[C@H]2C)cc1	-11[16.7 µM]	-8	1	15[16.7 µM]	-6	3
O=C(COc1ccccc1Cl)Nc1ccc(C(=O)O)cc1NC(=O)COc1ccccc1Cl	4	.	-1	6	.	-3
O=C(C[C@H]1CC[C@H]2[C@@H](COC[C@H](O)CN2Cc2ccc(Oc3ccccc3)cc2)O1)N1CCCCC1	3[16.7 µM]	-24	1	.	-39	-1
CN1CCN(C(=O)C[C@@H]2C[C@@H]3c4cc(NC(=O)Nc5ccc(C(F)(F)F)cc5)ccc4O[C@@H]3[C@H](CO)O2)CC1	1[16.7 µM]	11	-3	4[16.7 µM]	-14	12
Cn1nc(C(C)(C)C)cc1NC(=O)C1(C)CCN1C(=O)Cc1ccc(-c2ccccc2)cc1 (stereo not given)	-3	-32	-1	62*	-11	2
